Experimental findings from ChEMBL document CHEMBL1145949, “Constrained derivatives of stylostatin 1. 1. Synthesis and biological evaluation as potential anticancer agents” (2003) are described below.

Test [1] is described as follows: Growth inhibition effect against colon LOVO-DOX cells. It counts as functional, Homo sapiens. The method, boiled down:
(§1)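 SRB colorimetric growth assay. Cells seeded at 5 × 10^3 per well in RPMI, attached 18 h in drug-free medium, then sample added (dissolved in DMSO/H₂O 3:7) for 48-72 h. Fixed with cold 50% TCA, 60 min, 4 °C; stained with 0.4% SRB in 1% acetic acid, 10 min RT; bound dye solubilized in Tris, OD 490 nm. GI50 from 100 × [(T − T0)/(C − T0)] = 50.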

The nature of test [2]: Growth inhibition effect against prostate tumor LN-caP cells. The test is classed as functional, Homo sapiens. The method, boiled down:
as §1

Test [3] can be described thus: Growth inhibition effect against […] HT-29 cells. The test is classed as functional, Homo sapiens. The method, boiled down: as §1
Test [4] is described as follows: Growth inhibition effect against NSCL A-549 cells. It counts as functional, Homo sapiens. The gist of the method:
as §1

A short description of test [5]: Growth inhibition effect against ovarian tumor IGROV-ET cells. It counts as functional, Homo sapiens. The gist of the method:
as §1

Test [6] is described as follows: Growth inhibition effect against prostate tumor IGROV cells. It counts as functional, Homo sapiens. The method, boiled down:
as §1

A short description of test [7]: Growth inhibition effect against pancreas PANC-1 cells. The test is classed as functional, Homo sapiens. The gist of the method: as §1
The nature of test [8]: Growth inhibition effect against colon LOVO cells. The test is classed as functional, Homo sapiens. The method, boiled down:
as §1

For another test, the system named is K562. Put plainly: Growth inhibition effect against leukemia […] cells. It counts as functional, Homo sapiens. The method, boiled down: as §1
Test [9] is described as follows: Growth inhibition effect against ovarian tumor SK-BR-3 cells. The test is classed as functional, Homo sapiens. The method, boiled down: as §1
Test [10] can be described thus: Growth inhibition effect against melanoma MEL-28 cells. The test is classed as functional, Homo sapiens. The method, boiled down:
as §1

Test [11] in a line: Growth inhibition effect against prostate tumor DU-145 cells. It counts as functional, Homo sapiens. The gist of the method: as §1
Test [12] in a line: Growth inhibition effect against prostate tumor SKOV-3 cells. The test is classed as functional, Homo sapiens, SK-OV-3. The gist of the method: as §1

In general, GI50 refers to the concentration that inhibits growth by half. A lower GI50 goes with more potent growth inhibition.

As to `CC[C@H](C)[C@@H]1NC(=O)[C@H](C)NC(=O)[C@H](CC(C)C)NC(=O)[C@H](CO)NC(=O)[C@H](CC(N)=O)NC(=O)[C@H](Cc2ccccc2)NC(=O)[C@@H]2CCCN2C1=O` (stereo in doubt) [STYLOSTATIN 1], the GI50 in [1] (Homo sapiens, LOVO-DOX) was found to be 6.77 µM; in [2] (Homo sapiens, LNCaP), 2.6 µM; in test [3] (Homo sapiens, HT-29) it was 6.85 µM; in test [4] (Homo sapiens, A549), 3.46 µM; in test [5] (Homo sapiens, IGROV-ET), 3.3 µM; in test [6] (Homo sapiens, IGROV), 2.58 µM. For the same molecule, the GI50 in [7] (Homo sapiens, PANC-1) turned out to be 5.03 µM; in test [8] it was 4.55 µM; in the test with K562 (Homo sapiens, K562), 1.94 µM; in test [9] (Homo sapiens, SK-BR-3), 4.39 µM; in [10] (Homo sapiens, SK-MEL-28), 3.06 µM; in test [11], 3.55 µM. Further, halving of growth in test [12] (GI50) required 304 µM.

Turning to `CC[C@H](C)[C@@H]1NC(=O)[C@H](C)NC(=O)[C@H](CC(C)C)NC(=O)[C@H](CO)NC(=O)[C@H](CC(N)=O)NC(=O)[C@H](Cc2ccccc2)NC(=O)[C@@H]2CCCN2C1=O` (stereo in doubt; 2) [STYLOSTATIN 1], the GI50 in [1] came out at 8.52 µM; in [2] it was 2.44 µM; in [3], 7.13 µM; in test [4], 4.28 µM; in [5], 4.29 µM; in [6], 3.35 µM. For the same molecule, the GI50 in test [7] came out at 4.97 µM; in test [8] it was 11.5 µM; in the test with K562, 3.42 µM; in test [9] it was 4.16 µM; in test [10] it was 4.64 µM; in test [11], 8.44 µM. Halving of growth in [12] (GI50) required 3.77 µM.

For `CC[C@H](C)[C@@H]1NC(=O)[C@H](C)NC(=O)[C@H](CC(C)C)N2C[C@@H](O)[C@@H](O)[C@H](NC(=O)[C@H](CC(N)=O)NC(=O)[C@H](Cc3ccccc3)NC(=O)[C@@H]3CCCN3C1=O)C2=O`, the GI50 in test [1] (Homo sapiens, LOVO-DOX) amounted to 8.84 µM; in [2] (Homo sapiens, LNCaP) it was 3.49 µM; in test [3] (Homo sapiens, HT-29), 9.31 µM; in [4] (Homo sapiens, A549), 5.2 µM; in test [5] (Homo sapiens, IGROV-ET), 4.97 µM; in [6] (Homo sapiens, IGROV), 3.33 µM. Also, the GI50 worked out at 5.1 µM in [7] (Homo sapiens, PANC-1); 8.83 µM in test [8] (Homo sapiens, LoVo); 3.59 µM with K562 (Homo sapiens, K562); 3.86 µM in [9] (Homo sapiens, SK-BR-3); 6.69 µM in [10] (Homo sapiens, SK-MEL-28); 10.6 µM in test [11] (Homo sapiens, DU-145). For the same molecule, growth in test [12] (Homo sapiens, SK-OV-3) was halved (GI50) at 4.99 µM.
